Each block holds one molecule with its values, some of them ahead of it.
Assays:
[1] = molecular target: T1, Endothelin receptor type B (Homo sapiens, UniProt P24530); assay: Binding affinity against human cloned Endothelin B receptor expressed in CHO-K1 cells; assay type: cell-based
T1 sequence (P24530 whole entry): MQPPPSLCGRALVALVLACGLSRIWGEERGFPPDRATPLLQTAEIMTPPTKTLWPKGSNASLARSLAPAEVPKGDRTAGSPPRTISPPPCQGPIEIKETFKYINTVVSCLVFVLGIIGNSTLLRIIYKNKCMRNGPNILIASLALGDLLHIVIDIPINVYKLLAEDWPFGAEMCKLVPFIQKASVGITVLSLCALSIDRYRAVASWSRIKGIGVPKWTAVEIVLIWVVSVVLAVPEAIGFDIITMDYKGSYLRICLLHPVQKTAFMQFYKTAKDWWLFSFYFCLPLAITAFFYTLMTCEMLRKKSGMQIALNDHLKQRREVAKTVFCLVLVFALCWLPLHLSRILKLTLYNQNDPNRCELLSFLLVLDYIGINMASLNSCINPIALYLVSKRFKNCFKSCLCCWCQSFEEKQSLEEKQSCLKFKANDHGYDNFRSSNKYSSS
Outline: (§1)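 Radioligand binding to cloned human ETA (Ltk⁻ cells) and ETB (CHO-K1 cells) receptors. […] Selectivity expressed as ETB IC50/ETA IC50.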

[2] = molecular target: T1, Endothelin receptor type B; assay: Inhibition of Endothelin B receptor mediated (ET-3) release of arachidonic acid from human cloned receptors / CHO-K1 cells; In active; assay type: cell-based
Outline: (§2)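 Arachidonic acid release assay. ETA: rabbit renal artery vascular smooth muscle cells stimulated with ET-1. ETB: recombinant human receptors in CHO-K1 cells stimulated with ET-3.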

[3] = molecular target: Endothelin receptor, ET-A/ET-B (Homo sapiens) (UniProt P24530+P25101); assay: Selectivity of compound on ET B with respect to ET A receptor; assay type: protein assay; outline: as §1
Endothelin-1 receptor = molecular target: T2, Endothelin-1 receptor (Homo sapiens, UniProt P25101); assay: Binding affinity against human cloned endothelin A receptor expressed in LTK-cells; assay type: cell-based
T2 sequence (P25101 whole entry): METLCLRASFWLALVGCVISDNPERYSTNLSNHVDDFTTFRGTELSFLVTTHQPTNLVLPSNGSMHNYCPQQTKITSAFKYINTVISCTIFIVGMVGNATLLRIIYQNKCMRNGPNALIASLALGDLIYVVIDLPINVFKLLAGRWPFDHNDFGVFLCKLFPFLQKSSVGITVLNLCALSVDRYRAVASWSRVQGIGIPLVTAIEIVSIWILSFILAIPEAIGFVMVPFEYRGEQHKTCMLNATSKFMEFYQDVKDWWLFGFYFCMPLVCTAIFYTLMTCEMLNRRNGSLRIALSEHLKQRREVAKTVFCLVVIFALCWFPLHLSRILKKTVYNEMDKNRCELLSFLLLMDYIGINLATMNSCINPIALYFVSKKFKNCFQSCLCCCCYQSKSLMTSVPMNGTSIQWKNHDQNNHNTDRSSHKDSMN
Outline: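 Radioligand binding to cloned human ETA (Ltk⁻ cells) and ETB (CHO-K1 cells) receptors. Selectivity expressed as ETB IC50/ETA IC50.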

Rattus norvegicus = assay: In vivo effect at 10 mg/kg on MABP in anesthetized ganglionic-blocked rats versus ET-1 (0.3 nmol/kg, iv) baseline; assay type: functional
Outline: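 Rats dosed orally by gavage at 10 mg/kg. Ganglionic blockade with mecamylamine given 15 min later (baseline MABP 80–90 mmHg). ET-1 challenge (0.3 nmol/kg iv) 15 min after that. Reduction of the peak pressor response, about 5 min post ET-1, scored against vehicle-treated controls.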

[4] = molecular target: T1, Endothelin receptor type B; assay: Inhibition of Endothelin B receptor mediated (ET-3) release of arachidonic acid from human cloned receptors expressed in CHO-K1 cells; assay type: cell-based; outline: as §2
[5] = Area under the concentration-time curve from time zero to infinity in oral (5 mg/kg) fed dogs; assay type: ADME, organism-based, Canis lupus familiaris; details: dog, in vivo
Outline: (§3)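 Three-way crossover in four male beagles: single 2.5 mg/kg iv dose (fed) or 5 mg/kg oral capsule, fed or fasted. Serial heparinized plasma taken up to 24 h. Drug isolated by reverse-phase SPE, quantified by C18 HPLC with fluorescence (ex 312, em 430 nm), LOQ 10 ng/mL. Noncompartmental analysis. […] AUC by trapezoidal rule extrapolated to infinity. F from dose-normalized po/iv AUC ratio.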

[6] = Time to reach maximum observed concentration in oral (5 mg/kg) fasted dogs; assay type: ADME, organism-based, Canis lupus familiaris; details: dog, in vivo; outline: as §3
[7] = Mean of apparent terminal phase elimination half-life after intravenous administration of 2.5 mg/kg in dogs; assay type: ADME, organism-based, Canis lupus familiaris; design: dose 2.5 mg/kg, route intravenous; details: dog, in vivo
Outline: (§4)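 Four male beagle dogs, fed, single 2.5 mg/kg iv dose within a three-way crossover. Serial heparinized plasma sampled to 24 h. Drug recovered by reverse-phase solid-phase extraction and measured by HPLC with fluorescence detection (ex 312, em 430 nm); LOQ 10 ng/mL.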

[8] = Absolute oral bioavailability in oral (5 mg/kg) fasted dogs; assay type: ADME, organism-based, Canis lupus familiaris; details: dog, in vivo; outline: as §3
[9] = Maximum observed concentration in oral (5 mg/kg) fed dogs; assay type: ADME, organism-based, Canis lupus familiaris; design: dose 5 mg/kg, route oral; details: dog, in vivo; outline: as §3
[10] = Area under the concentration-time curve from time zero to infinity in oral (5 mg/kg) fasted dogs; assay type: ADME, organism-based, Canis lupus familiaris; details: dog, in vivo; outline: as §3
[11] = Mean of apparent terminal phase elimination half-life in oral (5 mg/kg) fasted dogs; assay type: ADME, organism-based, Canis lupus familiaris; details: dog, in vivo; outline: as §3
[12] = Maximum observed concentration in oral (5 mg/kg) fasted dogs; assay type: ADME, organism-based, Canis lupus familiaris; design: dose 5 mg/kg, route oral; details: dog, in vivo; outline: as §3
[13] = Area under the concentration-time curve from time zero to infinity after intravenous administration of 2.5 mg/kg in dogs; assay type: ADME, organism-based, Canis lupus familiaris; design: dose 2.5 mg/kg, route intravenous; details: dog, in vivo; outline: as §4
[14] = Time to reach maximum observed concentration in oral (5 mg/kg) fed dogs; assay type: ADME, organism-based, Canis lupus familiaris; details: dog, in vivo; outline: as §3
[15] = Mean of apparent terminal phase elimination half-life in oral (5 mg/kg) fed dogs; assay type: ADME, organism-based, Canis lupus familiaris; details: dog, in vivo; outline: as §3
[16] = Absolute oral bioavailability in oral (5 mg/kg) fed dogs; assay type: ADME, organism-based, Canis lupus familiaris; details: dog, in vivo; outline: as §3

Compound: O=C1OC(O)(c2ccc(Cl)cc2)C(Cc2ccccc2)=C1c1ccc2c(c1)OCO2 (stereo unspecified)
- IC50 [1]: 27 µM
- IC50 [2]: Not Active

Compound: COc1ccc(C2(O)OC(=O)C(c3cc(OC)c4c(c3)OCO4)=C2Cc2cc(OC)c(OC)c(OC)c2)cc1 (stereo unspecified)
- IC50 [1]: 0.26 µM
- Selectivity [3]: 520
- IC50 (Endothelin-1 receptor): 0.0005 µM

Compound: COc1ccc(C(=O)/C(Cc2ccccc2)=C(\C(=O)[O-])c2ccc3c(c2)OCO3)cc1.C[N+](C)(C)CCO
- Pressure response (Rattus norvegicus): 80%
- IC50 [4]: 22 µM

Compound: CCOc1cc(CC2=C(c3ccc4c(c3)OCO4)C(=O)OC2(O)c2ccc(OC)cc2)cc(OCC)c1OCC (stereo unspecified)
- IC50 [1]: 0.445 µM
- Selectivity [3]: 3700
- IC50 (Endothelin-1 receptor): 0.00012 µM

Compound: COc1ccc(C2(O)OC(=O)C(c3ccc4c(c3)OCO4)=C2Cc2cc(OC)c(OC)c(OC)c2)cc1 (stereo unspecified) [PD-156707]
- AUC(0-inf) [5]: 590 ng·h/mL
- Tmax [6]: 0.69 h
- half-life [7]: 0.62 h
- bioavailability [8]: 67%
- Cmax [9]: 480 ng/mL
- AUC(0-inf) [10]: 2000 ng·h/mL
- half-life [11]: 1.2 h
- Cmax [12]: 1520 ng/mL
- AUC(0-inf) [13]: 1500 ng·h/mL
- Tmax [14]: 2.5 h
- half-life [15]: 1.9 h
- bioavailability [16]: 20%

Further lines, with some results ahead:

- IC50 [4]: 15.7 µM
Compound: COc1ccc(C(=O)/C(Cc2ccccc2)=C(\C(=O)[O-])c2cc(OC)c3c(c2)OCO3)cc1.[Na+]
- Pressor response (Rattus norvegicus): 76%

- IC50 [4]: 1.9 µM
Compound: COc1ccc(C(=O)/C(Cc2cc(OC)c(OC)c(OC)c2)=C(\C(=O)[O-])c2ccc3c(c2)OCO3)cc1C.[Na+]
- Pressor response (Rattus norvegicus): 53%

— ChEMBL document CHEMBL1129982, “Structure-activity relationships in a series of orally active gamma-hydroxy butenolide endothelin antagonists” (J Med Chem, 1997)
